Reference: publication PMC8501901 (Proceedings of the National Academy of Sciences of the …, 2021)
Values belong to the molecule of their own block, whether it stands above or below them. Where a SMILES comes first, the peptide text is derived from it. Where no end group is shown, it is not given here. The star is where a group is joined. Myristoyl = CCCCCCCCCCCCCC(=O)*

Tests used:
[1] = system: U251 MG glioblastoma cancer cells; assay: Cell viability; format: cell-based, human; conditions: XTT; peptide concentration 10 μM; three independent experiments
Outline: (§1)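 Cells seeded at 5 × 10^3/well and grown 16 to 24 h. N-terminally myristoylated peptides were added in serum-free medium for 4 h, then serum was replenished for 24 h. XTT absorbance was read and converted to cell number with a per-line standard curve (1.25 to 20 × 10^3 cells plated, assayed after 24 h). At least three repeats, each in triplicate.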

PKCθ = PKCθ (Homo sapiens, UniProt Q04759); assay: In vitro kinase assay, immunoprecipitated PKC, MBP substrate, γ-[32P]ATP; format: biochemical
Outline: (§2)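 Novel PKC isoforms were HA-tagged, expressed in HEK-293T and pulled down with anti-HA beads (100 μg lysate). Reaction 30 min at 32 °C; 32P-MBP read by autoradiography and normalized via HA/MBP immunoblots. Means of three independent experiments.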

PKC-α = assay: In vitro kinase assay, immunoprecipitated PKC, MBP substrate, γ-[32P]ATP; format: biochemical; conditions: PMA and CaCl2
Outline: (§3)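 HA-tagged classical PKC was overexpressed in HEK-293T, and lysate (100 μg) was immunoprecipitated with immobilized anti-HA. Incubated 30 min, 32 °C. 32P-MBP detected by SDS-PAGE/autoradiography; HA and MBP then immunoblotted and band signals quantified.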

[2] = system: PKC-η (Ser675, Thr655) in MCF-7 cells; assay: Western blot of PKC-η priming-site phosphorylation; format: cell-based, human; conditions: peptide 10 μM for 4 h, with/without MG132 10 μM, immunoblot
MCF-7 cells [3] = assay: Western blot of DNA damage response markers and PKC-η after etoposide; format: cell-based, human; conditions: peptide 2 μM, etoposide 50 μM
Outline: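 MCF-7 treated with peptides (2 μM), then etoposide (50 μM). Lysed 30 min after etoposide addition, then Western blot with specific antibodies for phospho-γ-H2AX, Chk1, Chk2, ATM and ATR; Hsp90 and β-actin as loading controls. A non-myristoylated, cell-impermeant peptide served as control. Three independent experiments.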

[4] = system: nontransformed MCF10A cells; assay: Cell viability; format: cell-based, human; conditions: XTT; peptide concentration 10 μM; three independent experiments
Outline: as §1

PKCδ = PKCδ (Homo sapiens, UniProt Q05655); assay: In vitro kinase assay, immunoprecipitated PKC, MBP substrate, γ-[32P]ATP; format: biochemical
Outline: as §2

[5] = system: MDA-MB-231 breast cancer cells; assay: Cell viability; format: cell-based, human; conditions: XTT; peptide concentration 10 μM; three independent experiments
Outline: as §1

PKC-γ = assay: In vitro kinase assay, immunoprecipitated PKC, MBP substrate, γ-[32P]ATP; format: biochemical; conditions: PMA and CaCl2
Outline: as §3

MCF-7 cells [6] = assay: Cell death with etoposide-induced DNA damage; format: cell-based, human; conditions: uPEP2 2 μM followed by etoposide 50 μM for 48 h, means of at least three experiments
PKCη = PKCη (Homo sapiens, UniProt P24723); assay: In vitro kinase assay, immunoprecipitated PKC, MBP substrate, γ-[32P]ATP; format: biochemical; conditions: for inhibition of kinase activity of PKCη: even at 10 μΜ peptide, MBP substrate
Outline: as §2

PKCε = biological target: T1, PKCε (Homo sapiens, UniProt Q02156); assay: as above; format: biochemical
T1 sequence (Q02156 1-737): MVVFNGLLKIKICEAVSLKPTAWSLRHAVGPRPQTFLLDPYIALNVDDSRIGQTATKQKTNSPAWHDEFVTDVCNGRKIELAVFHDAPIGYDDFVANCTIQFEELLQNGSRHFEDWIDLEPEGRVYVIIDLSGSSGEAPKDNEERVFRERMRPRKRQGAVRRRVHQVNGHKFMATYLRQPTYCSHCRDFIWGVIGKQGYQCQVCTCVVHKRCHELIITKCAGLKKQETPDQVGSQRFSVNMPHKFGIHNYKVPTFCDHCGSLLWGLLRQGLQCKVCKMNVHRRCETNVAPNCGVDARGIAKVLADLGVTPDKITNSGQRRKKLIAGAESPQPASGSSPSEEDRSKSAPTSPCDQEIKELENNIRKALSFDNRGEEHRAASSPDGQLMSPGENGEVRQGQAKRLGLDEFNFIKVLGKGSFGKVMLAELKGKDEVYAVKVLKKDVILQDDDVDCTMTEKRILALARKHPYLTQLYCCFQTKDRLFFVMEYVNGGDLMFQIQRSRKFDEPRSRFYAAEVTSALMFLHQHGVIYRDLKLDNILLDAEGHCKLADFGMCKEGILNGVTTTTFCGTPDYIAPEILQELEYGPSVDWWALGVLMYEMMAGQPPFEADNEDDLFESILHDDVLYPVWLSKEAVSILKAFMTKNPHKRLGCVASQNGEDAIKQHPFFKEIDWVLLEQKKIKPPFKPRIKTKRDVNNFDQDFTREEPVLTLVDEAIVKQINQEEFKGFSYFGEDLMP
Outline: as §2

PKC-ζ = assay: In vitro kinase assay, immunoprecipitated PKC, MBP substrate, γ-[32P]ATP; format: biochemical
Outline: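 Atypical isoform, HA-tagged and overexpressed in HEK-293T; anti-HA immunoprecipitate from 100 μg lysate. Autoradiography of 32P-MBP after SDS-PAGE, with anti-HA and anti-MBP immunoblots for quantification.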

MDA-MB-231 tumors [7] = assay: MDA-MB-231 orthotopic breast cancer xenograft in NOD-SCID mice; format: in vivo; conditions: 10 mg/kg intratumor on alternate days; four mice
Outline: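 Female 6–8-wk-old NOD-SCID mice received 4 × 10^6 MDA-MB-231-Luc cells in 100 μL PBS into the mammary fat pad. At ~100 mm3, mice were randomized to PBS, a non-myristoylated control peptide, or test peptide (10 mg/kg), given intratumorally on alternate days. Caliper measurements three times weekly; V = (W2 × L)/2. Endpoint at ~2,000 mm3.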

[8] = system: MCF-7 breast cancer cells; assay: Cell viability; format: cell-based, human; conditions: XTT; peptide concentration 10 μM; three independent experiments
Outline: as §1

MDA-MB-231 tumors [9] = assay: MDA-MB-231 orthotopic breast cancer xenograft in NSG mice; format: in vivo
PKC-η = assay: Kinase assay with the peptide as substrate; format: biochemical; conditions: γ-ATP
PKC-ε = assay: Kinase assay with the peptide as substrate; format: biochemical; conditions: γ-ATP

PKCη, sequence (P24723 whole entry): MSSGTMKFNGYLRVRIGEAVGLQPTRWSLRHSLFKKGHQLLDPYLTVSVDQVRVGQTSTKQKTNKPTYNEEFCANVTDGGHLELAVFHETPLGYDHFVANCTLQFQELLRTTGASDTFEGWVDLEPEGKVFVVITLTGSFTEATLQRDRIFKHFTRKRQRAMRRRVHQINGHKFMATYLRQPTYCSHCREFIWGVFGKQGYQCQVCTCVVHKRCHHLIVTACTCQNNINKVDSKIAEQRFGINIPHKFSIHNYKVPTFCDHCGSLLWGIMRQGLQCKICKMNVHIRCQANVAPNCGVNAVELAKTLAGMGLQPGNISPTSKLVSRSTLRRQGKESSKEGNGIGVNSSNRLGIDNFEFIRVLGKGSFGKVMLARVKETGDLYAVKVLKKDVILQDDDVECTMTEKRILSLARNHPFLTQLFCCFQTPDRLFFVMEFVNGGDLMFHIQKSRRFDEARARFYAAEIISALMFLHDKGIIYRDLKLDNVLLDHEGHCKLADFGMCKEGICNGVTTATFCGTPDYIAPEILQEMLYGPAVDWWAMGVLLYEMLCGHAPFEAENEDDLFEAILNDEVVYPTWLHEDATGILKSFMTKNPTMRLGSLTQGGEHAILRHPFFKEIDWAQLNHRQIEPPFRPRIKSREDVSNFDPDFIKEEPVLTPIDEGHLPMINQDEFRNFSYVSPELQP
PKCθ, sequence (Q04759 whole entry, canonical isoform): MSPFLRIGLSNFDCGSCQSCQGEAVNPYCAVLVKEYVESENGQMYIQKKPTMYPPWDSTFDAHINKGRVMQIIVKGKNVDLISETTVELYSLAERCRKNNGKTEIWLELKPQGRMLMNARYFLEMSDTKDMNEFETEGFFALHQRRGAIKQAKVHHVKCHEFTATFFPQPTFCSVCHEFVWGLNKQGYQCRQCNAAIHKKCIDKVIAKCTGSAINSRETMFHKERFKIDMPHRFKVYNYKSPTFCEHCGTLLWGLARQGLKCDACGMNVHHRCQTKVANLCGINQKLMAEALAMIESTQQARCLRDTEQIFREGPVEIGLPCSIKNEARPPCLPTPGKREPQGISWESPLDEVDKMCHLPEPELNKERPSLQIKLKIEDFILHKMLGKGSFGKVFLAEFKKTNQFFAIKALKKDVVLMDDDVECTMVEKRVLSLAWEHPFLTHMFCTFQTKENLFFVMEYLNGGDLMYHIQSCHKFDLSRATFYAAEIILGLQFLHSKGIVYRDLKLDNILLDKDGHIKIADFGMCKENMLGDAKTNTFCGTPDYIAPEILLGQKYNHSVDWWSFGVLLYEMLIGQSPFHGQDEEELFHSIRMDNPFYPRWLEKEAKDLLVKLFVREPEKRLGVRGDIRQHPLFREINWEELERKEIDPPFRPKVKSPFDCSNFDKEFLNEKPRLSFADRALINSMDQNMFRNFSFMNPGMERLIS
PKCδ, sequence (Q05655 whole entry): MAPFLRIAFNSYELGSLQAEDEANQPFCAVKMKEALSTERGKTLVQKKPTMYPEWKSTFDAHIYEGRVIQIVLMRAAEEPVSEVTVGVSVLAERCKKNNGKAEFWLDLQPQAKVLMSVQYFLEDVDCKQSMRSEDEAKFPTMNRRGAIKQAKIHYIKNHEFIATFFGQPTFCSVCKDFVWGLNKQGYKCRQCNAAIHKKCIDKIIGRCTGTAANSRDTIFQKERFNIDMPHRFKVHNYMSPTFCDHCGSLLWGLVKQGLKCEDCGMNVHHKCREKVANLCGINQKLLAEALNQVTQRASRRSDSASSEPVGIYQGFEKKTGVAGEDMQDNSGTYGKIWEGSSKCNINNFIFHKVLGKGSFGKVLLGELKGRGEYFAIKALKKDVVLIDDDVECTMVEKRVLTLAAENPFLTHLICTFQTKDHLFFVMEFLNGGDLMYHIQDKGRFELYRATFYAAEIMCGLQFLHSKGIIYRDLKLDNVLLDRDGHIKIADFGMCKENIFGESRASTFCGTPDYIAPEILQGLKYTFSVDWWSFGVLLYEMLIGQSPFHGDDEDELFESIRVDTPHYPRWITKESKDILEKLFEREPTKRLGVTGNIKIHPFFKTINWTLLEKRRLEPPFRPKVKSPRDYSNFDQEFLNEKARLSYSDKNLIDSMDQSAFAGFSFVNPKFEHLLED

Molecule: CCCCCCCCCCCCCC(=O)N[C@@H](CCSC)C(=O)N[C@@H](C)C(=O)N[C@@H](CO)C(=O)N[C@@H](CCCNC(=N)N)C(=O)NCC(=O)N[C@@H](C)C(=O)N[C@@H](CC(C)C)C(=O)N[C@@H](CCCNC(=N)N)C(=O)N[C@@H](CCCNC(=N)N)C(=O)N[C@@H](CS)C(=O)N[C@@H](CC(C)C)C(=O)N[C@@H](CO)C(=O)N1CCC[C@H]1C(=O)NCC(=O)N[C@@H](CC(C)C)C(=O)N1CCC[C@H]1C(=O)N[C@@H](CCCNC(=N)N)C(=O)N[C@@H](CC(C)C)C(=O)N[C@@H](CC(C)C)C(=O)N[C@@H](Cc1c[nH]cn1)C(=O)N[C@@H](CC(C)C)C(=O)N[C@@H](CO)C(=O)N[C@@H](CCCNC(=N)N)C(=O)NCC(=O)N[C@@H](CC(C)C)C(=O)N[C@@H](C)C(N)=O [uPEP2] (Myristoyl-MASRGALRRCLSPGLPRLLHLSRGLA-NH2)
cell viability of U251 MG [1]: reduces cell viability | IC50 (PKCθ): ~2000 nM | effect on kinase activity of PKC-α (classical) (PKC-α): did not affect | phosphorylation of PKC-η priming sites Ser675 and Thr655 [2]: diminished | PKC-η protein in etoposide-treated cells (MCF-7 cells [3]): enhanced degradation | etoposide-promoted phosphorylation of ATM, ATR, Chk1 and Chk2 (MCF-7 cells [3]; lysis 30 min after etoposide): markedly decreased | phosphorylation of γ-H2AX upon etoposide (MCF-7 cells [3]; lysis 30 min after etoposide): markedly increased | cell viability of MCF10A [4]: did not affect | IC50 (PKCδ): ~2000 nM | cell viability of MDA-MB-231 [5]: reduces cell viability | effect on kinase activity of PKC-γ (classical) (PKC-γ): did not affect | cell death in the presence of both agents (uPEP2 and etoposide) (MCF-7 cells [6]): 95 to 100% | IC50 (PKCη): ~2000 nM | IC50 (PKCε): ~2000 nM | effect on kinase activity of PKC-ζ (atypical) (PKC-ζ): did not affect | growth (volume) of MDA-MB-231 tumors in NOD-SCID mice (MDA-MB-231 tumors [7]): inhibited the growth | cell viability of MCF-7 [8]: reduces cell viability | breast tumor mass, NSG mice (MDA-MB-231 tumors [9]; 10 mg/kg intratumor on alternate days, five animals/group): significantly attenuates | growth (volume) of MDA-MB-231 tumors in NSG mice (MDA-MB-231 tumors [9]; 10 mg/kg intratumor on alternate days, five mice/group): inhibited the growth | expression levels of classical PKC-α, PKC-γ and atypical PKC-ζ in tumors (MDA-MB-231 tumors [9]; immunoblot of tumor extracts): not affected | protein levels of novel PKC-η and PKC-ε in tumors (MDA-MB-231 tumors [9]; immunoblot of tumor extracts, NSG and NOD-SCID mice): lower protein levels | phosphorylation of PKC substrates in tumors (MDA-MB-231 tumors [9]; phospho-(Ser) PKC substrate antibody, tumors grown in NSG or NOD-SCID mice): lower | apoptosis in tumors (TUNEL assay) (MDA-MB-231 tumors [9]; tumor tissue slides at end of experiment): increased apoptosis

phosphorylation of the peptide as substrate of PKC-η (PKC-η): excellent substrate | phosphorylation of the peptide as substrate of PKC-ε (PKC-ε): excellent substrate
Molecule: Myr-MASRGS/TLRRCLSPGLPRLLHLSRGLA [uPEP2[A6S]]

inhibition of kinase activity of PKCη (PKCη): weak inhibitory effects
Molecule: Myristoyl-CLSPGLPRLLHLSRGLA [uPEP2(10–26)]

Molecule: Myristoyl-MASRGALRRCLSPGLPR [uPEP2(1–17)]
cell viability of MDA-MB-231 [5]: partial inhibition

Molecule: Myristoyl-MLLHLSRGLA [uPEP2(18–26)]
cell viability of U251 MG [1]: less effective | cell viability of MDA-MB-231 [5]: less effective | cell viability of MCF-7 [8]: less effective

inhibition of kinase activity of PKCη (PKCη): weak inhibitory effects
Molecule: Myristoyl-TRKRQRAMRRVHQING [η-PS, reference compound]
cell viability of U251 MG [1]: less effective | cell viability of MDA-MB-231 [5]: less effective | cell viability of MCF-7 [8]: less effective
